Legend:
[1] = In vivo evaluation for the percentage decrease in blood pressure at 135 umol/kg administered through oral route in spontaneously hypertensive rats and observed for 12-18 h; assay type: functional, Rattus norvegicus
In short: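 Spontaneously hypertensive rats, n = 5, dosed orally at 135 μmol/kg; blood pressure followed and reported as percent decrease over the 0-6, 6-12 and 12-18 h intervals after dosing.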

[2] = In vivo evaluation for the percentage decrease in blood pressure at 45 umol/kg administered through oral route in spontaneously hypertensive rats and observed for 6-12 h
[3] = In vivo evaluation for the percentage decrease in blood pressure at 45 umol/kg administered through oral route in spontaneously hypertensive rats and observed for 0-6 h
[4] = In vivo evaluation for the percentage decrease in blood pressure at 45 umol/kg administered through oral route in spontaneously hypertensive rats and observed for 12-18 h
[5] = species on record: Oryctolagus cuniculus; assay: In vitro evaluation for the vasorelaxant effects in circumferential strips of potassium-depolarized rabbit aorta. (IC50 in rabbit aorta strips contracted with KCl); assay type: functional
[6] = (§1) In vitro inhibition [3H]diltiazem binding to calcium channels in isolated guinea pig skeletal muscle microsomal preparations; assay type: microsomes, Cavia porcellus, Muscle tissue, Microsome
[7] = species on record: Cavia porcellus; assay: as §1; assay type: microsomes; conditions: Muscle tissue, Microsome, concentration not given here

Row | Compound | Decrease [1] | Decrease [2] | Decrease [3] | Decrease [4] | IC50 [5] | Kd [6] | inhibition [7]
1 | C=CC[C@H]1C(=O)N(CCN(C)C)c2ccccc2C[C@H]1c1ccc(OC)cc1.Cl | 18% | 23% | 25% | – | – | – | –
2 | COc1ccc([C@@H]2Cc3c(cccc3C(F)(F)F)N(CCN(C)C)C(=O)[C@@H]2OC(C)=O)cc1 | – | 12% | 17% | 12% | – | – | –
3 | CC[C@H]1C(=O)N(CCN(C)C)c2cccc(C(F)(F)F)c2C[C@H]1c1ccc(OC)cc1.Cl | 15% | 19% | 24% | – | – | – | –
4 | C=CC[C@H]1C(=O)N(CCN(C)C)c2ccc(C(F)(F)F)cc2C[C@H]1c1ccc(OC)cc1.Cl | – | 28% | 23% | 30% | 0.24 µM | – | –
5 | COc1ccc([C@@H]2Sc3cc(Cl)ccc3N(CCN(C)C)C(=O)[C@@H]2OC(C)=O)cc1 [CLENTIAZEM] | – | 16% | 29% | 22% | 0.1 µM | – | –
6 | COc1ccc([C@@H]2Cc3c(cccc3C(F)(F)F)N(CCN(C)C)C(=O)[C@@H]2Cc2ccccc2)cc1 | 6% | 8% | 14% | – | – | – | –
7 | COc1ccc([C@@H]2Cc3c(ccc(SC)c3OC)N(CCN(C)C)C(=O)[C@@H]2C)cc1.Cl | 14% | 15% | 18% | – | 0.07 µM | – | –
8 | CC[C@H]1C(=O)N(CCN(C)C)c2cccc(Cl)c2C[C@H]1c1ccc(OC)cc1 | – | 18% | 14% | 7% | 0.08 µM | – | –
9 | COc1ccc([C@@H]2Cc3cc(Cl)ccc3N(CCN(C)C)C(=O)[C@@H]2C)cc1 | 11% | 13% | 12% | – | 0.15 µM | 0.67 µM | –
10 | C=CCC1C(=O)N(CCN(C)C)c2cccc(C(F)(F)F)c2CC1c1ccc(OC)cc1.Cl (centres undefined) | – | 27% | 24% | 29% | 0.1 µM | – | –
11 | COc1ccc([C@@H]2Cc3ccccc3N(CCN(C)C)C(=O)[C@@H]2C)cc1.Cl | 8% | 4% | 6% | – | 1.1 µM | – | –
12 | COc1ccc([C@@H]2Cc3c(cccc3C(F)(F)F)N(CCN(C)C)C(=O)[C@@H]2C)cc1 | 22% | 22% | 28% | – | 0.08 µM | – | 90%
13 | COc1ccc([C@@H]2Cc3c(ccc(Br)c3OC)N(CCN(C)C)C(=O)[C@@H]2C)cc1.Cl | 14% | 12% | 9% | – | 0.09 µM | 0.12 µM | –
14 | C=CC[C@H]1C(=O)N(CCN(C)C)c2ccc(Cl)cc2C[C@H]1c1ccc(OC)cc1 | 25% | 23% | 23% | – | 0.16 µM | 5.04 µM | –
15 | COc1ccc([C@@H]2Cc3c(cccc3C(F)(F)F)N(CCN(C)C)C(=O)[C@H]2C)cc1 | – | 23% | 24% | 17% | – | – | –
16 | COc1ccc([C@@H]2Cc3c(OC)cccc3N(CCN(C)C)C(=O)[C@@H]2C)cc1.Cl | 8% | 10% | 7% | – | – | 0.4 µM | –
17 | CCC[C@H]1C(=O)N(CCN(C)C)c2ccccc2C[C@H]1c1ccc(OC)cc1.Cl | 12% | 11% | 10% | – | – | 0.25 µM | –
18 | CCC[C@H]1C(=O)N(CCN(C)C)c2ccc(C(F)(F)F)cc2C[C@H]1c1ccc(OC)cc1.Cl | 8% | 5% | 6% | – | 1.2 µM | – | –
19 | COc1ccc([C@@H]2Cc3cc(C(F)(F)F)ccc3N(CCN(C)C)C(=O)[C@@H]2C)cc1.Cl | 25% | 23% | 23% | – | 1.23 µM | – | –
20 | CCC[C@H]1C(=O)N(CCN(C)C)c2cccc(C(F)(F)F)c2C[C@H]1c1ccc(OC)cc1.Cl | – | 19% | 14% | 24% | – | – | –
21 | C=CC[C@H]1C(=O)N(CCN(C)C)c2cccc(C(F)(F)F)c2C[C@H]1c1ccc(OC)cc1.Cl (relative stereo) | 27% | 32% | 33% | – | 0.077 µM | – | –
22 | CC[C@H]1C(=O)N(CCN(C)C)c2ccc(Cl)cc2C[C@H]1c1ccc(OC)cc1 | 21% | 22% | 20% | – | 0.28 µM | – | –
23 | COc1ccc([C@@H]2Cc3c(cccc3C(F)(F)F)N(CCN(C)C)C(=O)[C@H]2C)cc1.Cl | 8% | 9% | 12% | – | – | – | –
